From ChEMBL document CHEMBL1132299, “Phosphinic pseudo-tripeptides as potent inhibitors of matrix metalloproteinases: a structure-activity study” (J Med Chem, 1999)

Tests used:
[1] = biological target: T1, Interstitial collagenase (Homo sapiens) (UniProt P03956); assay: In vitro inhibition of MMP-1 at 2 uM.
T1 sequence (whole entry): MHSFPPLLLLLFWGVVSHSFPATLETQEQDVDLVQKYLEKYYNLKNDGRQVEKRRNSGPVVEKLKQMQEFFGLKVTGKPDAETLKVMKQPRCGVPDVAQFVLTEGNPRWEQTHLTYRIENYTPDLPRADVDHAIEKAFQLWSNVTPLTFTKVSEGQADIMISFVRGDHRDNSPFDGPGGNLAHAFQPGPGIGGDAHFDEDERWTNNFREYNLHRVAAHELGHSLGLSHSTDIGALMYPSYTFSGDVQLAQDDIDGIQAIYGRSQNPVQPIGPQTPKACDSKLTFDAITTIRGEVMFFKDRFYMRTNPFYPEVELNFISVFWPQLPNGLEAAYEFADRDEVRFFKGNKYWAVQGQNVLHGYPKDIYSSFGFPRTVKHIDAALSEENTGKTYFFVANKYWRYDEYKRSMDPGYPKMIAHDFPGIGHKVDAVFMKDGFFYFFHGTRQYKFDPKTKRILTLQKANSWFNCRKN

[2] = biological target: T2, 72 kDa type IV collagenase (Homo sapiens, UniProt P08253); assay: Binding affinity against matrix metalloprotease-2 (gelatinase-A).
Procedure, shortened: (§1)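 Full-length human pro-MMP-2, -9 and -8 were expressed in NSO myeloma cells and activated with 4-aminophenylmercuric acetate just before use. Run at 25 °C in 50 mM Tris/HCl pH 6.8, 10 mM CaCl2, with 0.2–5 nM enzyme and 6 µM Mca-Pro-Leu-Gly-Leu-Dpa-Ala-Arg-NH2; fluorescence 340/400 nm, 30 min. Km: MMP-2 49, MMP-9 14, MMP-8 61 µM. Triplicate, five inhibitor levels; Ki by Horovitz–Levitski.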
Target sequence in this assay (P08253 whole entry): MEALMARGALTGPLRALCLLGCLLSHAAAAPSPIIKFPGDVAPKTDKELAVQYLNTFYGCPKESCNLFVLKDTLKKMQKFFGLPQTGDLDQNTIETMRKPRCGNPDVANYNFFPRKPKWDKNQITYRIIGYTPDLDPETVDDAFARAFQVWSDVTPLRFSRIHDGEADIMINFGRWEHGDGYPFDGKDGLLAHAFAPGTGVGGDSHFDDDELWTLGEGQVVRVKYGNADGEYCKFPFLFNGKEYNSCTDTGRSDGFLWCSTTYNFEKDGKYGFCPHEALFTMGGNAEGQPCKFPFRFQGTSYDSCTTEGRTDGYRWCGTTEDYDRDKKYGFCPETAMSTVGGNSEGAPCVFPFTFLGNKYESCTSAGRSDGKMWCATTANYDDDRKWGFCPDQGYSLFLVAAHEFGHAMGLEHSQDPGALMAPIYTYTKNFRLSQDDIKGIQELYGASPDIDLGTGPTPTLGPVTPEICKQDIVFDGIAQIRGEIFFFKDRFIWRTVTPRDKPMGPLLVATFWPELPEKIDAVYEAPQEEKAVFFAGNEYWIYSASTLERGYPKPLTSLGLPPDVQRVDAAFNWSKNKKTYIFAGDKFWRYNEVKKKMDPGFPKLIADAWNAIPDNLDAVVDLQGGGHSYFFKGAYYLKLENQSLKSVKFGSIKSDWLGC

[3] = biological target: T3, Matrix metalloproteinase-9 (Homo sapiens, UniProt P14780); assay: Binding affinity against matrix metalloprotease-9 (gelatinase-B).; procedure, shortened: as §1
T3 sequence (P14780 whole entry): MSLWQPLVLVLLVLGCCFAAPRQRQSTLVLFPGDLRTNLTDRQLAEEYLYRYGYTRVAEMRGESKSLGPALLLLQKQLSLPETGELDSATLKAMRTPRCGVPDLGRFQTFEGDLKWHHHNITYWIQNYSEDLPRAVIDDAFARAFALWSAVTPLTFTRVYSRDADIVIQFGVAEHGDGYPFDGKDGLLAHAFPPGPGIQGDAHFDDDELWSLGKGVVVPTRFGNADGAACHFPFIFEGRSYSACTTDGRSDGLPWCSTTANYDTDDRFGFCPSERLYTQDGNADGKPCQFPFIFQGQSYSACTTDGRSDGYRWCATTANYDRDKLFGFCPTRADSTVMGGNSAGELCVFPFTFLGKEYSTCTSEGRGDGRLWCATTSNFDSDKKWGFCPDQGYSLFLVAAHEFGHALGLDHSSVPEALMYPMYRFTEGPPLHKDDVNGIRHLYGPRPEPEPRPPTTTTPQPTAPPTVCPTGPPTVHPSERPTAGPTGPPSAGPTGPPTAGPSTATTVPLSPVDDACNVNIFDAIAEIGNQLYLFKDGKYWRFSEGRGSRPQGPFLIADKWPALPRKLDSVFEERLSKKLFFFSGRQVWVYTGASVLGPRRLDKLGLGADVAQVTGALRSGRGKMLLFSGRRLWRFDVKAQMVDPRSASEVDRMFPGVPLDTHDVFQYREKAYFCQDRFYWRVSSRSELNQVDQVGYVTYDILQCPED

[4] = biological target: T4, Matrix metalloproteinase-14 (Homo sapiens, UniProt P50281); assay: Binding affinity against matrix metalloprotease-14 MTI-MMP.
Procedure, shortened: (§2)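 Catalytic domains of human MMP-14 and MMP-7 were expressed in E. coli BL21 DE3 pLysS. Buffer 50 mM Tris/HCl pH 6.8, 10 mM CaCl2, 25 °C; 0.2–5 nM enzyme; 6 µM Mca-Pro-Leu-Gly-Leu-Dpa-Ala-Arg-NH2 read by fluorescence (ex 340, em 400 nm) for 30 min. Km: MMP-14 21, MMP-7 67 µM. Five inhibitor concentrations in triplicate; Ki by Horovitz–Levitski method.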

Stromelysin-3 = biological target: T5, Stromelysin-3 (Mus musculus, UniProt Q02853); assay: Binding affinity against matrix metalloprotease-11.
T5 sequence (Q02853 whole entry): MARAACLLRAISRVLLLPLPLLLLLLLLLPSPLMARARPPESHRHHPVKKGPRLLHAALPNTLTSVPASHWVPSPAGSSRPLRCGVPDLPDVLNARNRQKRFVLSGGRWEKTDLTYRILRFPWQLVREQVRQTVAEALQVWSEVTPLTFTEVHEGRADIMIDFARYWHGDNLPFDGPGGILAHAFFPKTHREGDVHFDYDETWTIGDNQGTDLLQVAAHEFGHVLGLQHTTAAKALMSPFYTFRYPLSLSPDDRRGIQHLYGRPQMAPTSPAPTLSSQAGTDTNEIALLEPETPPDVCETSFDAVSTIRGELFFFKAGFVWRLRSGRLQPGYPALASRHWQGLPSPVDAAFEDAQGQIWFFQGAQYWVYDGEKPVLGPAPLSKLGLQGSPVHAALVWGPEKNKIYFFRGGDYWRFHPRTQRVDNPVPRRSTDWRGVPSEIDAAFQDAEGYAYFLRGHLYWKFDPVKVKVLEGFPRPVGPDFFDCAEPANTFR
Procedure, shortened: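 Mouse MMP-11 catalytic domain from E. coli BL21 DE3 pLysS, assayed in stirred quartz cuvettes in 50 mM Tris/HCl pH 6.8, 10 mM CaCl2 at 25 °C. Substrate was Mca-Pro-Leu-Ala-Cys(OMeBn)-Trp-Ala-Arg-Dpa-NH2 (Km 0.2 µM), with fluorescence read-out. Percent inhibition was measured in triplicate at five concentrations (20–80% range), and Ki was derived by the Horovitz–Levitski method.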

Neutrophil collagenase [5] = biological target: T6, Neutrophil collagenase (Homo sapiens, UniProt P22894); assay: Inhibition of matrix metalloprotease-8; procedure, shortened: as §1
Target sequence in this assay (P22894 whole entry): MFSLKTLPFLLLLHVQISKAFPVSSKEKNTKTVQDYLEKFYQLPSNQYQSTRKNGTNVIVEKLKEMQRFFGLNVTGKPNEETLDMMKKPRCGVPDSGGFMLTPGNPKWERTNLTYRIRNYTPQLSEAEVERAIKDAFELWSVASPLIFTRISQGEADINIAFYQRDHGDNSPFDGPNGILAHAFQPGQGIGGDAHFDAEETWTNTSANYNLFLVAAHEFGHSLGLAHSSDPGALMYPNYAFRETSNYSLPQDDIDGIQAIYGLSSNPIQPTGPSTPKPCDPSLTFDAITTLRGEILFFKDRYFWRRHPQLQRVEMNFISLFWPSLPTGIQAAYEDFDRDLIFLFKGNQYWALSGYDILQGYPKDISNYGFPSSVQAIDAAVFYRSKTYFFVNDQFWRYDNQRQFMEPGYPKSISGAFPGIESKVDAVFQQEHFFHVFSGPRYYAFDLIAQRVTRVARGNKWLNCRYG

Matrilysin = biological target: T7, Matrilysin (Homo sapiens, UniProt P09237); assay: (§3) Inhibition of Matrix metalloprotease-7 Matrilysin; procedure, shortened: as §2
T7 sequence (P09237 whole entry): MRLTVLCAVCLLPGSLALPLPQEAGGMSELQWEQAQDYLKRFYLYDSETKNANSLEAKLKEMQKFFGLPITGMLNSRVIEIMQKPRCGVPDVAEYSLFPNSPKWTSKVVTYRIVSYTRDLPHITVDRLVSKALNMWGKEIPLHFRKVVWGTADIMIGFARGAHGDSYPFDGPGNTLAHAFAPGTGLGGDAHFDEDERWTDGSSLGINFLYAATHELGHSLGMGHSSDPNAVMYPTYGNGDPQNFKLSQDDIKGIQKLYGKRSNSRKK

[6] = biological target: T8, Matrilysin (Homo sapiens) (UniProt P09237); assay: as §3; procedure, shortened: as §2
T8 sequence (whole entry): T7 sequence (P09237 whole entry)

[7] = biological target: T1, Interstitial collagenase (Homo sapiens); assay: Inhibition of matrix metalloprotease-1; conditions: concentration not given here
Procedure, shortened: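 Human full-length pro-MMP-1 was expressed in NSO myeloma cells and activated just before use with trypsin (10 µg/mL, 25 min, 25 °C), then BPTI (100 µg/mL). Assay: 50 mM Tris/HCl pH 6.8, 10 mM CaCl2, 25 °C, 0.2–5 nM enzyme, 6 µM Mca-Pro-Leu-Gly-Leu-Dpa-Ala-Arg-NH2, fluorescence 340/400 nm over 30 min. Km 100 µM. Triplicate inhibition at five concentrations (20–80% range) gave Ki by the Horovitz–Levitski method.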

[8] = biological target: T8, Matrilysin (Homo sapiens); assay: In vitro inhibition of MMP-7 at 2 uM.
[9] = biological target: T1, Interstitial collagenase (Homo sapiens); assay: Inhibition of matrix metalloprotease-1 at 5 uM
[10] = biological target: T3, Matrix metalloproteinase-9; assay: Inhibition of Matrix metalloprotease-9, gelatinase-B at 2 uM
[11] = biological target: T2, 72 kDa type IV collagenase; assay: Inhibition of MMP-2 gelatinase-A at 2 uM
Target sequence in this assay (P08253 110-660 limits assumed): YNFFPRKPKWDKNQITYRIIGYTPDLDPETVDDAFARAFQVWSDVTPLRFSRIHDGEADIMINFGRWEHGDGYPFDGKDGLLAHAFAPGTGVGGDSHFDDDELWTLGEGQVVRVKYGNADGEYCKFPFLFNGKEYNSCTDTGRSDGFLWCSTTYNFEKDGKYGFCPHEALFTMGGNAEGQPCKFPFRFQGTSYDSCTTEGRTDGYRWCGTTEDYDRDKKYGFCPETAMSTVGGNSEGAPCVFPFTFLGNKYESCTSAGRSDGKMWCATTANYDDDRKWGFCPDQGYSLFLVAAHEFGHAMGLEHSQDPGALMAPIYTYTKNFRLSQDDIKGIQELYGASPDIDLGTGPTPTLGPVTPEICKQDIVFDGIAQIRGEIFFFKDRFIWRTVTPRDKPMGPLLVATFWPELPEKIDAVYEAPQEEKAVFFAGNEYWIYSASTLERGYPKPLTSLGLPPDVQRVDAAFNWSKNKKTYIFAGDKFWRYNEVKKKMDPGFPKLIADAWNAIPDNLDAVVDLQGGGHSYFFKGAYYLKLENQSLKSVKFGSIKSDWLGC

[12] = biological target: T9, Stromelysin-3 (Mus musculus) (UniProt Q02853); assay: Inhibition of MMP-11, stromelysin-3 at 1 uM
T9 sequence (whole entry): T5 sequence (Q02853 whole entry)

[13] = biological target: T9, Stromelysin-3 (Mus musculus); conditions: Homo sapiens; 1 uM
Neutrophil collagenase [14] = biological target: T6, Neutrophil collagenase; assay: Compound was tested for its binding affinity against MMP-8 HNC at 1 uM
Target sequence in this assay (P22894 101-467 limits assumed): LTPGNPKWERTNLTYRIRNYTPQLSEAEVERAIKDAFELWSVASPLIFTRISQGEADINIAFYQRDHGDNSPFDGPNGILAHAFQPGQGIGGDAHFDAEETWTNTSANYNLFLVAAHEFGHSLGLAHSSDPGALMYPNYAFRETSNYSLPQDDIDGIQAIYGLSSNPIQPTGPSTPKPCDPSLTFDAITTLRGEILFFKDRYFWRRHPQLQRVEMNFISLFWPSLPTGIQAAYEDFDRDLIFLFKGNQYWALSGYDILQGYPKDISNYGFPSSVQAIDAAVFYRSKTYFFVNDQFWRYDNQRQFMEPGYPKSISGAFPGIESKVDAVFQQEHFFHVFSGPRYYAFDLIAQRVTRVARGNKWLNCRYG

[15] = biological target: T4, Matrix metalloproteinase-14; assay: Inhibition of MMP-14 membrane-type-MMP at 10 uM
Procedure, shortened: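 Human MMP-14 catalytic domain, expressed in E. coli BL21 DE3 pLysS. Assay in 50 mM Tris/HCl pH 6.8 with 10 mM CaCl2 at 25 °C, using 0.2–5 nM enzyme and 6 μM Mca-Pro-Leu-Gly-Leu-Dpa-Ala-Arg-NH2. Reaction started by adding substrate; fluorescence read at 400 nm (ex 340 nm) over 30 min. Time-dependent inhibitors were preincubated with enzyme for at least 1 h. Percent inhibition from triplicates.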

SMILES	inhibition [1]	Ki [2]	Ki [3]	Ki [4]	Ki (Stromelysin-3)	Ki (Neutrophil collagenase [5])	inhibition [8]	other results
CC(C)CC(CP(=O)(O)C(Cc1ccccc1)NC(=O)OCc1ccccc1)C(=O)NC(Cc1c[nH]c2ccccc12)C(N)=O (stereo not drawn)	45%	202 nM	65 nM	192 nM	22 nM	40 nM		Ki (Matrilysin): 210 nM
CC(C)CC(NC(=O)OCc1ccccc1)C(=O)NC(Cc1ccccc1)P(=O)(O)CC(CCCc1ccccc1)C(=O)NC(Cc1c[nH]c2ccccc12)C(N)=O (stereo not drawn)		40 nM	22 nM	53 nM	6 nM	7 nM		inhibition [6]: 45%; inhibition [7]: 32%
NC(=O)C(Cc1c[nH]c2ccccc12)NC(=O)C(CCCc1ccccc1)CP(=O)(O)C(Cc1ccccc1)NC(=O)c1cc2cc(Cl)cc(Cl)c2oc1=O (stereo not drawn)	62%	100 nM	110 nM	217 nM	5 nM	17 nM	52%	
CC(NC(=O)OCc1ccccc1)P(=O)(O)CC(CCCc1ccccc1)C(=O)NC(Cc1c[nH]c2ccccc12)C(N)=O (stereo not drawn)	30%						4%	
NC(=O)C(Cc1c[nH]c2ccccc12)NC(=O)C(CCCc1ccccc1)CP(=O)(O)C(Cc1ccccc1)NC(=O)CNc1ccccc1 (stereo not drawn)	49%	17 nM	6 nM	73 nM	15 nM	4.5 nM	28%	
NC(=O)C(Cc1c[nH]c2ccccc12)NC(=O)C(CCc1ccc2ccccc2c1)CP(=O)(O)C(Cc1ccccc1)NC(=O)OCc1ccccc1 (stereo not drawn)	0%	30 nM	55 nM	125 nM	12 nM	34 nM		Ki (Matrilysin): 2100 nM
CC(=O)NC(Cc1ccccc1)P(=O)(O)CC(CCCc1ccccc1)C(=O)NC(Cc1c[nH]c2ccccc12)C(N)=O (stereo not drawn)	43%						28%	
CCCCCCCC(CP(=O)(O)C(Cc1ccccc1)NC(=O)OCc1ccccc1)C(=O)NC(Cc1c[nH]c2ccccc12)C(N)=O (stereo not drawn)	27%	75 nM	30 nM	271 nM	34 nM	6 nM	4%	
NC(=O)C(Cc1c[nH]c2ccccc12)NC(=O)C(Cc1ccc2ccccc2c1)CP(=O)(O)C(Cc1ccccc1)NC(=O)OCc1ccccc1 (stereo not drawn)		330 nM	675 nM	1350 nM	74 nM	230 nM		inhibition [9]: 0%; Ki (Matrilysin): 1800 nM
CC(NC(=O)OCc1ccccc1)P(=O)(O)CC(Cc1ccccc1)C(=O)NC(Cc1c[nH]c2ccccc12)C(N)=O (stereo not drawn)	24%						8%	
CC(NC(=O)OCc1ccccc1)P(=O)(O)CC(COCc1ccccc1)C(=O)NC(Cc1c[nH]c2ccccc12)C(N)=O (stereo not drawn)	15%						1%	
NC(=O)C(Cc1c[nH]c2ccccc12)NC(=O)C(CCCc1ccccc1)CP(=O)(O)C(Cc1ccccc1)NC(=O)COCc1ccccc1 (stereo not drawn)	43%						52%	
CC(NC(=O)C(CCCc1ccccc1)CP(=O)(O)C(Cc1ccccc1)NC(=O)OCc1ccccc1)C(N)=O (stereo not drawn)	9%						0%	inhibition [10]: 45%; inhibition [11]: 31%; inhibition [12]: 20%
NC(=O)C(Cc1c[nH]c2ccccc12)NC(=O)C(CCCc1ccccc1)CP(=O)(O)C(Cc1ccccc1)NC(=O)CNc1cc(Cl)ccc1O (stereo not drawn)	72%	30 nM	34 nM	63 nM	10 nM	7.5 nM	65%	
NC(=O)[C@@H](Cc1c[nH]c2ccccc12)NC(=O)C(CCCc1ccccc1)CP(=O)(O)C(Cc1ccccc1)NC(=O)OCc1ccccc1 (stereo partly drawn)	23%	20 nM	10 nM	105 nM	5 nM	2.5 nM	8%	
NC(=O)[C@H](Cc1c[nH]c2ccccc12)NC(=O)C(CCCc1ccccc1)CP(=O)(O)C(Cc1ccccc1)NC(=O)OCc1ccccc1 (stereo partly drawn)	0%						0%	inhibition [13]: 1%; inhibition (Neutrophil collagenase [14]): 2%; inhibition [10]: 14%; inhibition [11]: 6%
NC(=O)C(Cc1c[nH]c2ccccc12)NC(=O)C(CCCCc1ccccc1)CP(=O)(O)C(Cc1ccccc1)NC(=O)OCc1ccccc1 (stereo not drawn)	5%	145 nM	70 nM	580 nM	33 nM	4.3 nM	7%	
NC(=O)C(Cc1c[nH]c2ccccc12)NC(=O)C(COCc1ccccc1)CP(=O)(O)C(Cc1ccccc1)NC(=O)OCc1ccccc1 (stereo not drawn)	9%						3%	
CC(NC(=O)OCc1ccccc1)P(=O)(O)CC(CSCc1ccccc1)C(=O)NC(Cc1c[nH]c2ccccc12)C(N)=O (stereo not drawn)	45%					< 0.5 nM	2%	
CC(NC(=O)OCc1ccccc1)P(=O)(O)CC(CCc1ccccc1)C(=O)NC(Cc1c[nH]c2ccccc12)C(N)=O (stereo not drawn)	23%						3%	
NC(=O)C(Cc1c[nH]c2ccccc12)NC(=O)C(CCc1ccccc1)CP(=O)(O)C(Cc1ccccc1)NC(=O)OCc1ccccc1 (stereo not drawn)	10%						7%	
CC(CP(=O)(O)C(Cc1ccccc1)NC(=O)OCc1ccccc1)C(=O)NC(Cc1c[nH]c2ccccc12)C(N)=O (stereo not drawn)	20%						0%	inhibition [15]: 0%; inhibition (Neutrophil collagenase [14]): 9%; inhibition [10]: 0%; inhibition [11]: 0%
COc1ccc(CSCC(CP(=O)(O)C(Cc2ccccc2)NC(=O)OCc2ccccc2)C(=O)NC(Cc2c[nH]c3ccccc23)C(N)=O)cc1 (stereo not drawn)	13%	6 nM	3 nM	22 nM	2 nM	0.7 nM	20%	
